Consider 13 compounds from ChEMBL document CHEMBL1144035, “Synthesis, cytostatic and anti-HCV activity of 6-(N-substituted aminomethyl)-, 6-(O-substituted hydroxymethyl)- and 6-(S-substituted sulfanylmethyl)purine nucleosides” (Bioorg Med Chem, 2008).

Assay [1] relates to L1210. As to the kind of experiment: Cytostatic activity in mouse L1210 cells assessed as inhibition of cell growth after 72 hrs. The note with it: for pIC50: L1210, 72 h. Format: functional, cell-based. Summed up:
(§1)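 Cultures from ATCC lines: mouse leukaemia L1210 (CCL 219), human promyelocytic leukaemia HL60 (CCL 240) and human T-lymphoblastoid CCRF-CEM (CCL 119). Growth inhibition was estimated from the cell count in a haematological analyzer (haemocytometer).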

In assay [2] the test system is CCRF-CEM. Nature of the assay: Cytostatic activity in human CCRF-CEM cells assessed as inhibition of cell growth after 72 hrs. Type of assay: functional, cell-based. A digest of the protocol:
as §1

Assay [3] has as its system HeLa. Nature of the assay: Cytostatic activity in human HeLa S3 cells assessed as inhibition of cell growth after 48 hrs by XTT assay. Type of assay: functional, cell-based. Background: Formazan colour is commonly taken as a measure of viable cells.
Assay [4] concerns Hepatitis C virus. As to the kind of experiment: Antiviral activity against Hepatitis C virus 1b after 3 days. Type of assay: functional, organism-based, Hepacivirus hominis. The settings on record: genotype 1b, 72 h.
Assay [5] is described as follows: Cytotoxicity against human Huh7 cells after 3 days by MTT method. Type of assay: functional. The settings on record: Huh-7, 72 h. A digest of the protocol:
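Cellular toxicity was read by MTT in Huh-7 cells carrying the con-1 HCV replicon, in duplicate (N = 2).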

In assay [6] the test system is HL-60. Nature of the assay: Cytostatic activity in human HL60 cells assessed as inhibition of cell growth after 72 hrs. Format: functional, cell-based. The note with it: for pIC50: HL-60, 72 h. A digest of the protocol:
as §1

pEC50, pIC50: −log10 of the molar value. Active and inactive are the calls of the source. The calls are words filed in the database; no cut-off is given here. A value given as a limit tells only on which side of the number the result lay.

For `OC[C@H]1O[C@@H](n2cnc3c(CSc4ccccc4)ncnc32)[C@H](O)[C@@H]1O`, the result in assay [1], in assay [2], in assay [3] and in assay [6] was inactive. The same compound showed a negative logarithm of the EC50 (pEC50) in assay [4] of less than 4.00. The compound further gave a CC50 in assay [5] greater than 100 µM.

As for `OC[C@H]1O[C@@H](n2cnc3c(CN4CCCCC4)ncnc32)[C@H](O)[C@@H]1O`, the negative logarithm of the IC50 (pIC50) was 4.92 in assay [1] and 5.16 in assay [6]. The outcome in assay [2] and in assay [3] was inactive. The pEC50 in assay [4] is 4.38. The same compound registered a CC50 in assay [5] of 87 µM.

As to `O=C(O)CNCc1ncnc2c1ncn2[C@@H]1O[C@H](CO)[C@@H](O)[C@H]1O`, the result in assay [1], in assay [2], in assay [3] and in assay [6] was inactive. In assay [4], this compound showed a negative logarithm of the EC50 (pEC50) of 4.06. The CC50 in assay [5] was greater than 100 µM.

As for `OC[C@H]1O[C@@H](n2cnc3c(CN4CCOCC4)ncnc32)[C@H](O)[C@@H]1O`, the outcome in assay [1], in assay [2] and in assay [3] was inactive. In assay [4], the negative logarithm of the EC50 (pEC50) was 3.73. Also, the cytotoxic concentration (CC50) in assay [5] was greater than 250 µM. Besides, in assay [6], the pIC50 is 4.89.

With `CC(C)N(Cc1ncnc2c1ncn2[C@@H]1O[C@H](CO)[C@@H](O)[C@H]1O)C(C)C`, the pIC50 in assay [1] was 4.77; in assay [6], 4.89. In addition, the outcome in assay [2] and in assay [3] was inactive. In assay [4], this compound showed a pEC50 of 5.52. In assay [5], this compound showed a CC50 of 18 µM.

For the compound `CC(=O)N(Cc1ncnc2c1ncn2[C@@H]1O[C@H](CO)[C@@H](O)[C@H]1O)C1CC1`, the result in assay [1], in assay [2], in assay [3] and in assay [6] was inactive. For the same compound, the negative-log EC50 (pEC50) in assay [4] is less than 4.00. In assay [5], the CC50 is greater than 100 µM.

As for `C[C@@]1(O)[C@H](O)[C@@H](CO)O[C@H]1n1cnc2c(N)ncnc21`, in assay [3], the outcome was inactive. This compound also had a negative logarithm of the EC50 (pEC50) in assay [4] of 6.64. Moreover, in assay [5], the cytotoxic concentration (CC50) is greater than 100 µM.

As for `CC(=O)N(Cc1ncnc2c1ncn2[C@@H]1O[C@H](CO)[C@@H](O)[C@H]1O)C1CCCCC1`, the outcome in assay [1], in assay [2], in assay [3] and in assay [6] was inactive. For the same compound, the pEC50 in assay [4] is less than 4.00. In assay [5], this compound yielded a CC50 greater than 100 µM.

As to `O=C1CCCN1Cc1ncnc2c1ncn2[C@@H]1O[C@H](CO)[C@@H](O)[C@H]1O`, the outcome in assay [1], in assay [2], in assay [3] and in assay [6] was inactive. The same compound gave a pEC50 in assay [4] of 4.85. The compound further returned a CC50 in assay [5] of 45 µM.

Regarding `OCc1ncnc2c1ncn2[C@@H]1O[C@H](CO)[C@@H](O)[C@H]1O`, the negative-log IC50 (pIC50) in assay [2] is 6.82; in assay [6] it was 8.00. Further, the result in assay [3] was inactive.

Turning to `CN(C)Cc1ncnc2c1ncn2[C@@H]1O[C@H](CO)[C@@H](O)[C@H]1O`, the pIC50 was 5.29 in assay [1] and 5.40 in assay [6]. The outcome in assay [2] and in assay [3] was inactive. Moreover, the negative logarithm of the EC50 (pEC50) in assay [4] was 4.39. The same compound had a CC50 in assay [5] greater than 100 µM.

With `OC[C@H]1O[C@@H](n2cnc3c(COc4ccccc4)ncnc32)[C@H](O)[C@@H]1O`, the result in assay [1], in assay [3] and in assay [6] was inactive. Also, the negative-log EC50 (pEC50) in assay [4] was less than 4.00. This compound also yielded a CC50 in assay [5] greater than 100 µM.

For `O=c1[nH]c(=O)n([C@H]2C[C@H](O)[C@@H](CO)O2)cc1F` [FLOXURIDINE], in assay [1], the negative logarithm of the IC50 (pIC50) was 7.92. Further, the outcome in assay [3] was inactive.

The term pEC50 denotes the EC50 on a negative log10 scale, so that one unit is a factor of ten. High values mean a low EC50, low ones a high EC50. One may read the CC50 as the concentration giving 50% cytotoxicity. The low end stands for greater toxicity to the cells, the high end for lower toxicity to the cells. The term pIC50 denotes the negative decadic logarithm of the IC50, by convention in mol/L.
